Measured values of several laboratories.
≈ marks a conversion by molar mass, not a printed value.
Organism: Enterococcus faecalis

`Cc1cc(C)n(C(=O)c2ccc(-n3c(C)ccc3C)cc2)n1` has an MIC of 125 µg/mL (≈ 426 µM) (microbial growth; broth dilution; ATCC14506; 18 h).
`CC1(C)S[C@@H]2[C@H](NC(=O)[C@H](N)c3ccccc3)C(=O)N2[C@H]1C(=O)O` gave an inhibition of 100% (microbial growth; agar dilution; ATCC29212; 26.93 µM).
For `Cc1ccc(C)n1-c1ccc(-c2nnc(-c3c(Cl)cccc3Cl)[nH]2)cc1`, the MIC was 8 µg/mL (≈ 20.9 µM) (microbial growth; broth dilution; ATCC14506; 18 h).
The MBC of `c1ccc(CN(CCN(Cc2ccccn2)Cc2ccccn2)Cc2ccccn2)nc1` is reported as greater than 2000 µM (microbial killing; OG1RF).
With `CSc1ccc(-c2nc3ccc(C)cc3n2Cc2ccccc2)cc1` the MIC was 128 µg/mL (≈ 372 µM) (microbial growth; broth dilution; ATCC29212).
With `O=C(O)CN(CCN(CC(=O)O)CC(=O)O)CC(=O)O` the MBC was 500 µM (≈ 146 µg/mL) (microbial killing; OG1RF).
`Clc1ccc(-c2nc3ccccc3[nH]2)c(Cl)c1` gave an MIC of 64 µg/mL (≈ 243 µM) (microbial growth; broth dilution; ATCC29212).
With `CCn1cc(C(=O)O)c(=O)c2cc(F)c(N3CCNCC3)cc21` the MBC was 4 µM (≈ 1.28 µg/mL) (microbial killing; broth dilution; NCTC12697).
With `COc1cccc(-c2nc3ccc(C)cc3[nH]2)c1` the MIC was 128 µg/mL (≈ 537 µM) (microbial growth; broth dilution; ATCC29212).
For `CN[C@H](CC(C)C)C(=O)N[C@H]1C(=O)N[C@@H](CC(N)=O)C(=O)N[C@H]2C(=O)N[C@H]3C(=O)N[C@H](C(=O)N[C@H](C(=O)O)c4cc(O)cc(O)c4-c4cc3ccc4O)[C@H](O)c3ccc(c(Cl)c3)Oc3cc2cc(c3O[C@@H]2O[C@H](CO)[C@@H](O)[C@H](O)[C@H]2O[C@H]2C[C@](C)(N)[C@H](O)[C@H](C)O2)Oc2ccc(cc2Cl)[C@H]1O`, the MBC was 16 µM (≈ 23.2 µg/mL) (microbial killing; broth dilution; NCTC12697).
